# Assay results: ChEMBL document CHEMBL1159060, “2-Dialkynyl derivatives of (N)-methanocarba nucleosides: 'Clickable' A(3) adenosine receptor-selective agonists” (Bioorg Med Chem, 2010)
# Legend:
# [1] = molecular target: T1, Adenosine receptor A1 (Homo sapiens) (UniProt P30542); experiment: Displacement of [3H]NECA from human recombinant adenosine A1 receptor expressed in CHO cells at 10 uM by liquid scintillation counting; format: cell-based
# T1 sequence (whole entry): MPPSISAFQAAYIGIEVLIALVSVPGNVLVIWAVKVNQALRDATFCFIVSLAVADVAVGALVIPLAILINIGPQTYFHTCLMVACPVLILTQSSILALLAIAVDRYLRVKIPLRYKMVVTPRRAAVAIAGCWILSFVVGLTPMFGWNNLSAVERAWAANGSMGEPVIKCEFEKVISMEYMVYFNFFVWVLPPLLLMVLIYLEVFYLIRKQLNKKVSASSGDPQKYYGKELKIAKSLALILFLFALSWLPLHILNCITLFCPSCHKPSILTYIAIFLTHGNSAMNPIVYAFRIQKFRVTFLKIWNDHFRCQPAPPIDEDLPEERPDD
# Outline: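 CHO membranes stably expressing hA1AR, pretreated with adenosine deaminase (3 units/mL, 30 min, 37 °C), 22 μg protein/tube. […] GF/B filtration, scintillation counting, percent inhibition at 10 μM.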
# Adenosine receptor A2a [2] = molecular target: T2, Adenosine receptor A2a (Homo sapiens, UniProt P29274); experiment: Displacement of [3H]CGS21680 from human recombinant adenosine A2A receptor expressed in HEK293 cells at 10 uM by liquid scintillation counting; format: cell-based
# T2 sequence (P29274 whole entry): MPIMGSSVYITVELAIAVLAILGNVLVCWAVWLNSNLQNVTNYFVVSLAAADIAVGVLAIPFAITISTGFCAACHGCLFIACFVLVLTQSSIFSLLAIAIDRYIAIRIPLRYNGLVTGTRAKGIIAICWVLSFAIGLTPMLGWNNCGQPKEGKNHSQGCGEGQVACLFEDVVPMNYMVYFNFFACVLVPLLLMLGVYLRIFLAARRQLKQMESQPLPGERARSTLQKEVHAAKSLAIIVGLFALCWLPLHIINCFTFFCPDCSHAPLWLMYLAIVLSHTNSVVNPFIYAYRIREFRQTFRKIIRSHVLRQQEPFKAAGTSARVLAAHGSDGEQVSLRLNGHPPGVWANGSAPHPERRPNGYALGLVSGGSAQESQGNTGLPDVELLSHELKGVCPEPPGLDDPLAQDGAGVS
# Outline: (§1)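 HEK293 membranes stably expressing hA2AAR (20 μg protein/tube), deaminase-treated (3 units/mL, 30 min, 37 °C). Competition against 10 nM [3H]CGS21680 in Tris-HCl 50 mM pH 7.5 with 10 mM MgCl2, 25 °C for 60 min. […] Filtered on GF/B, scintillation counted.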
# Homo sapiens = organism: Homo sapiens; experiment: Selectivity ratio of Ki for human adenosine A2A receptor to Ki for human adenosine A3 receptor
# [3] = molecular target: T3, Adenosine receptor A2b (Homo sapiens) (UniProt P29275); experiment: Agonist activity at human recombinant adenosine A2B receptor expressed in CHO cells assessed as stimulation of cAMP accumulation at 10 uM by liquid scintillation spectrophotometry relative to NECA
# T3 sequence (whole entry): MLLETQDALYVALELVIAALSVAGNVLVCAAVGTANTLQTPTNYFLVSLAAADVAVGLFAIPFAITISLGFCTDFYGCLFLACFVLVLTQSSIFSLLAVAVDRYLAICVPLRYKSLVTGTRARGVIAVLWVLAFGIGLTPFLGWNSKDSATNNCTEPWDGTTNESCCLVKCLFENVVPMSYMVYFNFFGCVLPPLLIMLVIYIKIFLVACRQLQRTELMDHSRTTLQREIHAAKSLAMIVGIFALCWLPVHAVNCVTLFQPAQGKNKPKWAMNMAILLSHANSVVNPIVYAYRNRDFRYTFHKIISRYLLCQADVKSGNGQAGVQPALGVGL
# Adenosine receptor A3 = molecular target: T4, Adenosine receptor A3 (Homo sapiens, UniProt P0DMS8); experiment: Displacement of I-AB-MECA from human recombinant adenosine A3 receptor expressed in CHO cells
# T4 sequence (P0DMS8 whole entry): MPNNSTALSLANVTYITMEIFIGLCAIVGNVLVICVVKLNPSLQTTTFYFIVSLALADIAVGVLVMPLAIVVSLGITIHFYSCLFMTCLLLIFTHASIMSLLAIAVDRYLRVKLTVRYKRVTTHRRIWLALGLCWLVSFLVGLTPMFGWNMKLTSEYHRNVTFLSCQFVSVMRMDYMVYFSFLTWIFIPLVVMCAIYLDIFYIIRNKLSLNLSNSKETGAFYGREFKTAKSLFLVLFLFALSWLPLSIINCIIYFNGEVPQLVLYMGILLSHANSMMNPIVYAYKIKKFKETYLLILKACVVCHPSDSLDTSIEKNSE
# Adenosine receptor A2a [4] = molecular target: T2, Adenosine receptor A2a; experiment: Displacement of [3H]CGS21680 from human recombinant adenosine A2A receptor expressed in HEK293 cells by liquid scintillation counting; format: cell-based; outline: as §1
# [5] = molecular target: Adenosine receptors; A1 & A3 (Homo sapiens) (UniProt P30542+P0DMS8); experiment: Selectivity for human adenosine A3 receptor over human adenosine A1 receptor
SMILES,inhibition [1],inhibition (Adenosine receptor A2a [2]),Ki (Adenosine receptor A3),further results
CNC(=O)[C@@]12C[C@@H]1[C@@H](n1cnc3c(NCc4cccc(Cl)c4)nc(-c4nnn(-c5ccc(N=C=S)cc5)c4CCCCc4cn(-c5ccc(N=C=S)cc5)nn4)nc31)[C@H](O)[C@@H]2O,4%,40%,,
CNC(=O)[C@@]12C[C@@H]1[C@@H](n1cnc3c(NCc4cccc(Cl)c4)nc(C#CCCCCc4cn(CCNC(C)=O)nn4)nc31)[C@H](O)[C@@H]2O,12%,,,Ratio Ki (Homo sapiens): 109; Activity [3]: 19.4%
CNC(=O)[C@@]12C[C@@H]1[C@@H](n1cnc3c(NCc4cccc(Cl)c4)nc(C#CCCCCc4cn(CCCCCCNC(=O)c5ccc(-c6c7ccc(=N)c(S(=O)(=O)O)c-7oc7c(S(=O)(=O)O)c(N)ccc67)c(C(=O)O)c5)nn4)nc31)[C@H](O)[C@@H]2O,,23%,416 nM,inhibition (INH) [1]: 0%
C#CCCCC#Cc1nc(NCc2cccc(Cl)c2)c2ncn([C@@H]3[C@H](O)[C@H](O)[C@]4(C(=O)NC)C[C@H]34)c2n1,36%,,23.6 nM,Ki (Adenosine receptor A2a [4]): 4.33 µM; Selectivity ratio [5]: > 400; Ratio Ki (Homo sapiens): 300
CCNC(=O)[C@H]1O[C@@H](n2cnc3c(N)ncnc32)[C@H](O)[C@@H]1O,,,,Activity [3]: 100%
CNC(=O)[C@@]12C[C@@H]1[C@@H](n1cnc3c(NCc4cccc(Cl)c4)nc(C#CCCCCc4cn(-c5ccc(C(=O)O)cc5)nn4)nc31)[C@H](O)[C@@H]2O,0%,40%,,
CNC(=O)[C@@]12C[C@@H]1[C@@H](n1cnc3c(NCc4cccc(Cl)c4)nc(C#CCCCCc4cn(CCCCCCNC5SCC6NC(=O)NC65)nn4)nc31)[C@H](O)[C@@H]2O (some centres not stated),,27%,285 nM,inhibition (INH) [1]: 0%
CNC(=O)[C@@]12C[C@@H]1[C@@H](n1cnc3c(NCc4cccc(Cl)c4)nc(C#CCCCCc4cn(Cc5ccc(-n6sccc6=O)cc5)nn4)nc31)[C@H](O)[C@@H]2O,15%,49%,,
CNC(=O)[C@@]12C[C@@H]1[C@@H](n1cnc3c(NCc4cccc(Cl)c4)nc(C#CCCCCc4cn(CCCCNC(C)=O)nn4)nc31)[C@H](O)[C@@H]2O,17%,,,
CNC(=O)[C@@]12C[C@@H]1[C@@H](n1cnc3c(NCc4cccc(Cl)c4)nc(C#CCCCCc4cn(-c5ccc(N)cc5)nn4)nc31)[C@H](O)[C@@H]2O,3%,,,
CNC(=O)[C@@]12C[C@@H]1[C@@H](n1cnc3c(NCc4cccc(Cl)c4)nc(C#CCCCCc4cn(-c5ccc(N=C=S)cc5)nn4)nc31)[C@H](O)[C@@H]2O,2%,28%,,
CNC(=O)[C@@]12C[C@@H]1[C@@H](n1cnc3c(NCc4cccc(Cl)c4)nc(C#CCCC(=O)NCCNC(=O)CCCCC4SCC5NC(=O)NC54)nc31)[C@H](O)[C@@H]2O (some centres not stated),1%,51%,36.4 nM,
CNC(=O)[C@@]12C[C@@H]1[C@@H](n1cnc3c(NCc4cccc(Cl)c4)nc(C#CCCC(=O)NCCNC(=O)CCCCCNC(=O)CCCCC4SCC5NC(=O)NC54)nc31)[C@H](O)[C@@H]2O (some centres not stated),12%,47%,57.7 nM,
CNC(=O)[C@@]12C[C@@H]1[C@@H](n1cnc3c(NCc4cccc(Cl)c4)nc(C#CCCCCc4cn(CCCCN)nn4)nc31)[C@H](O)[C@@H]2O,13%,,,
C#CCCCCC#Cc1nc(NCc2cccc(Cl)c2)c2ncn([C@H]3[C@H](O)[C@H](O)[C@]4(C(=O)NC)C[C@H]34)c2n1,31%,,29.4 nM,Ki (Adenosine receptor A2a [4]): 7.04 µM; Selectivity ratio [5]: > 400; Ratio Ki (Homo sapiens): 300
CCN1\C(=C/C=C/C=C/C2=[N+](CCCCCC(=O)NCCNC(=O)CCC#Cc3nc(NCc4cccc(Cl)c4)c4ncn([C@H]5[C@H](O)[C@H](O)[C@]6(C(=O)NC)C[C@H]56)c4n3)c3ccc(S(=O)(=O)[O-])cc3C2(C)C)C(C)(C)c2cc(S(=O)(=O)O)ccc21,36%,,,Ki (Adenosine receptor A2a [4]): 4.73 µM
CNC(=O)[C@@]12C[C@@H]1[C@@H](n1cnc3c(NCc4cccc(Cl)c4)nc(C#CCCCCc4cn(C56CC7CC(CC(C7)C5)C6)nn4)nc31)[C@H](O)[C@@H]2O,22%,,,Ratio Ki (Homo sapiens): 500; Activity [3]: 36.5%
